16 molecules from ChEMBL document CHEMBL1795297, “Design, synthesis and molecular docking studies of novel triazole as antifungal agent” (2011) can be followed below.

In brackets after ≈: the same amount, converted by molar mass.

Common to all, as to assay type: functional
The test system of one assay is Candida albicans. The experiment in a line: Antifungal activity against Candida albicans ATCC Y0109 after 24 hrs by micro-broth dilution method. The settings on record: ATCC Y0109, 24 h. The procedure, abridged: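 ATCC quality-control strain, tested in every assay. NCCLS M27-A2 broth microdilution. Compounds were dissolved in DMSO, serially diluted in growth medium, inoculated and incubated at 35 °C, with growth read at 24 h. MIC80 is the first well with about 80% growth reduction relative to the drug-free control. Each test was run three times and the mean of replicates taken.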
A general note: Dilution methods test growth across graded concentrations, often in twofold steps.

The test system of a further assay is Candida parapsilosis. The experiment in a line: Antifungal activity against Candida parapsilosis clinical isolate by micro-broth dilution method. Conditions: Lodderomyces parapsilosis. The method, boiled down: (§1)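 Clinical isolate. MIC by broth microdilution following the NCCLS M27-A2 reference method for yeasts. Compounds were dissolved in DMSO, serially diluted in growth medium, inoculated and incubated at 35 °C. MIC80 is the first well with about 80% less growth than the drug-free well. Each test was run three times and the mean of replicates reported.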

The test system of another assay is Candida tropicalis. The experiment in a line: Antifungal activity against Candida tropicalis clinical isolate by micro-broth dilution method. The method, boiled down:
as §1

Another assay concerns Cryptococcus neoformans. Put plainly: Antifungal activity against Cryptococcus neoformans ATCC BLS108 after 72 hrs by micro-broth dilution method. The settings on record: ATCC BLS108, 72 h. The procedure, abridged: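 Quality-control ATCC strain included in each assay. Microbroth dilution per NCCLS M27-A2. DMSO-dissolved compounds were serially diluted in growth medium, inoculated and held at 35 °C, with MIC read at 72 h. MIC80 is the first well showing about 80% growth reduction versus the drug-free well. Tests were done in triplicate and the mean reported.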

In the next assay the test system is Trichophyton rubrum. Put plainly: Antifungal activity against Trichophyton rubrum clinical isolate by micro-broth dilution method. The method, boiled down:
as §1

Assay [1] can be described thus: Antifungal activity against Fonsecaea compacta clinical isolate by micro-broth dilution method. The procedure, abridged: as §1
In the next assay the test system is Nannizzia gypsea. Put plainly: Antifungal activity against Microsporum gypseum clinical isolate by micro-broth dilution method. The method, boiled down:
as §1

A further assay relates to Aspergillus fumigatus. The experiment in a line: Antifungal activity against Aspergillus fumigatus clinical isolate by micro-broth dilution method. The method, boiled down:
as §1

Regarding `CCCC(=O)Nc1ccc(N2CCN(CC(O)(Cn3cncn3)c3ccc(F)cc3F)CC2)c(C(F)(F)F)c1` (stereo not drawn), the MIC80 with Candida albicans came to 1 µg/mL (≈ 1.81 µM); in the assay on Candida parapsilosis it was 0.25 µg/mL (≈ 0.452 µM); in the assay on Candida tropicalis, 1 µg/mL (≈ 1.81 µM); against Cryptococcus neoformans it was 1 µg/mL (≈ 1.81 µM); against Trichophyton rubrum it was 4 µg/mL (≈ 7.24 µM); in assay [1], 4 µg/mL (≈ 7.24 µM). The values for the MIC80 against Nannizzia gypsea and in the assay on Aspergillus fumigatus were 1 µg/mL (≈ 1.81 µM) and greater than 64 µg/mL, respectively.

For `Cc1ccc(C(=O)Nc2ccc(N3CCN(CC(O)(Cn4cncn4)c4ccc(F)cc4F)CC3)c(C(F)(F)F)c2)cc1` (stereo not drawn), the MIC80 is 1 µg/mL (≈ 1.67 µM) in the assay with Candida albicans; 0.25 µg/mL (≈ 0.416 µM) with Candida parapsilosis; 1 µg/mL (≈ 1.67 µM) against Candida tropicalis; 1 µg/mL (≈ 1.67 µM) against Cryptococcus neoformans; 4 µg/mL (≈ 6.66 µM) with Trichophyton rubrum; 16 µg/mL (≈ 26.6 µM) in assay [1]. For the same molecule, the MIC80 was 1 µg/mL (≈ 1.67 µM) in the assay with Nannizzia gypsea and 64 µg/mL (≈ 107 µM) in the assay on Aspergillus fumigatus.

As to `CCc1ccc(C(=O)Nc2ccc(N3CCN(CC(O)(Cn4cncn4)c4ccc(F)cc4F)CC3)c(C(F)(F)F)c2)cc1` (stereo not drawn), the MIC80 turned out to be 0.25 µg/mL (≈ 0.407 µM) against Candida albicans, 0.0625 µg/mL (≈ 0.102 µM) against Cryptococcus neoformans and 4 µg/mL (≈ 6.51 µM) in the assay on Aspergillus fumigatus.

Regarding `COc1ccc(/C=C/C(=O)Nc2ccc(N3CCN(CC(O)(Cn4cncn4)c4ccc(F)cc4F)CC3)c(C(F)(F)F)c2)cc1OC` (stereo not drawn), the MIC80 against Candida albicans was determined as 1 µg/mL (≈ 1.49 µM); against Cryptococcus neoformans it was 1 µg/mL (≈ 1.49 µM); with Aspergillus fumigatus, 4 µg/mL (≈ 5.95 µM).

Take `CC(C)(C)c1ccc(C(=O)Nc2ccc(N3CCN(CC(O)(Cn4cncn4)c4ccc(F)cc4F)CC3)c(C(F)(F)F)c2)cc1` (stereo not drawn): the MIC80 against Candida albicans came out at 4 µg/mL (≈ 6.22 µM); against Candida parapsilosis, 0.25 µg/mL (≈ 0.389 µM); in the assay with Candida tropicalis, 1 µg/mL (≈ 1.56 µM); against Cryptococcus neoformans it was 0.25 µg/mL (≈ 0.389 µM); in the assay with Trichophyton rubrum it was 4 µg/mL (≈ 6.22 µM); in assay [1] it was 4 µg/mL (≈ 6.22 µM). The MIC80 was 4 µg/mL (≈ 6.22 µM) in the assay on Nannizzia gypsea and greater than 64 µg/mL against Aspergillus fumigatus.

Regarding `CCC(=O)Nc1ccc(N2CCN(CC(O)(Cn3cncn3)c3ccc(F)cc3F)CC2)c(C(F)(F)F)c1` (stereo not drawn), the MIC80 with Candida albicans worked out at 0.25 µg/mL (≈ 0.464 µM); in the assay with Candida parapsilosis, 1 µg/mL (≈ 1.86 µM); in the assay on Candida tropicalis, 0.25 µg/mL (≈ 0.464 µM); in the assay on Cryptococcus neoformans it was 1 µg/mL (≈ 1.86 µM); against Trichophyton rubrum it was 1 µg/mL (≈ 1.86 µM); in assay [1], 4 µg/mL (≈ 7.43 µM). For the same molecule, the MIC80 was determined as 1 µg/mL (≈ 1.86 µM) against Nannizzia gypsea and 16 µg/mL (≈ 29.7 µM) with Aspergillus fumigatus.

`COc1ccc(C(=O)Nc2ccc(N3CCN(CC(O)(Cn4cncn4)c4ccc(F)cc4F)CC3)c(C(F)(F)F)c2)cc1` (stereo not drawn): the MIC80 against Candida albicans is 1 µg/mL (≈ 1.62 µM); in the assay on Candida parapsilosis it was 1 µg/mL (≈ 1.62 µM); in the assay with Candida tropicalis it was 1 µg/mL (≈ 1.62 µM); against Cryptococcus neoformans, 1 µg/mL (≈ 1.62 µM); against Trichophyton rubrum, 1 µg/mL (≈ 1.62 µM); in assay [1], 16 µg/mL (≈ 25.9 µM). The MIC80 in the assay on Nannizzia gypsea was 1 µg/mL (≈ 1.62 µM); against Aspergillus fumigatus, 4 µg/mL (≈ 6.49 µM).

In the case of `O=C(/C=C/c1cccc([N+](=O)[O-])c1)Nc1ccc(N2CCN(CC(O)(Cn3cncn3)c3ccc(F)cc3F)CC2)c(C(F)(F)F)c1` (stereo not drawn), the results for the MIC80 with Candida albicans, in the assay with Cryptococcus neoformans and with Aspergillus fumigatus were 0.25 µg/mL (≈ 0.38 µM), 0.0625 µg/mL (≈ 0.095 µM) and 4 µg/mL (≈ 6.08 µM), respectively.

Turning to `N#Cc1cccc(/C=C/C(=O)Nc2ccc(N3CCN(CC(O)(Cn4cncn4)c4ccc(F)cc4F)CC3)c(C(F)(F)F)c2)c1` (stereo not drawn), the MIC80 in the assay with Candida albicans came to 0.25 µg/mL (≈ 0.392 µM); against Cryptococcus neoformans, 0.25 µg/mL (≈ 0.392 µM); against Aspergillus fumigatus it was 4 µg/mL (≈ 6.27 µM).

With `CC(C)(C)C(=O)Nc1ccc(N2CCN(CC(O)(Cn3cncn3)c3ccc(F)cc3F)CC2)c(C(F)(F)F)c1` (stereo not drawn), the MIC80 against Candida albicans is 0.25 µg/mL (≈ 0.441 µM); with Candida parapsilosis, 1 µg/mL (≈ 1.76 µM); against Candida tropicalis it was 1 µg/mL (≈ 1.76 µM); in the assay on Cryptococcus neoformans, 1 µg/mL (≈ 1.76 µM); with Trichophyton rubrum, 4 µg/mL (≈ 7.06 µM); in assay [1], 4 µg/mL (≈ 7.06 µM). Besides, the MIC80 is 0.25 µg/mL (≈ 0.441 µM) against Nannizzia gypsea and greater than 64 µg/mL against Aspergillus fumigatus.

Regarding `COc1cccc(OC)c1/C=C/C(=O)Nc1ccc(N2CCN(CC(O)(Cn3cncn3)c3ccc(F)cc3F)CC2)c(C(F)(F)F)c1` (stereo not drawn), the MIC80 in the assay on Candida albicans is 0.25 µg/mL (≈ 0.372 µM); in the assay on Cryptococcus neoformans, 1 µg/mL (≈ 1.49 µM); against Aspergillus fumigatus it was greater than 64 µg/mL.

On to `O=C(/C=C/c1ccc([N+](=O)[O-])cc1)Nc1ccc(N2CCN(CC(O)(Cn3cncn3)c3ccc(F)cc3F)CC2)c(C(F)(F)F)c1` (stereo not drawn), for which the values for the MIC80 in the assay with Candida albicans, in the assay on Cryptococcus neoformans and against Aspergillus fumigatus were 0.0156 µg/mL (≈ 0.0237 µM), 0.25 µg/mL (≈ 0.38 µM) and 4 µg/mL (≈ 6.08 µM), respectively.

Consider `O=C(/C=C/c1ccccc1F)Nc1ccc(N2CCN(CC(O)(Cn3cncn3)c3ccc(F)cc3F)CC2)c(C(F)(F)F)c1` (stereo not drawn), for which the results for the MIC80 with Candida albicans, in the assay on Cryptococcus neoformans and in the assay on Aspergillus fumigatus were 0.0625 µg/mL (≈ 0.0991 µM), 0.25 µg/mL (≈ 0.396 µM) and 4 µg/mL (≈ 6.34 µM), respectively.

On to `OC(Cn1cncn1)(Cn1cncn1)c1ccc(F)cc1F` [FLUCONAZOLE], for which the MIC80 was determined as 4 µg/mL (≈ 13.1 µM) in the assay on Candida albicans; 1 µg/mL (≈ 3.27 µM) with Candida parapsilosis; 1 µg/mL (≈ 3.27 µM) in the assay with Candida tropicalis; 1 µg/mL (≈ 3.27 µM) in the assay with Cryptococcus neoformans; 0.25 µg/mL (≈ 0.816 µM) against Trichophyton rubrum; 16 µg/mL (≈ 52.2 µM) in assay [1]. Further, the results for the MIC80 in the assay on Nannizzia gypsea and with Aspergillus fumigatus were 0.25 µg/mL (≈ 0.816 µM) and 64 µg/mL (≈ 209 µM), respectively.

Regarding `O=C(Nc1ccc(N2CCN(CC(O)(Cn3cncn3)c3ccc(F)cc3F)CC2)c(C(F)(F)F)c1)c1ccccc1` (stereo not drawn), the MIC80 with Candida albicans came to 1 µg/mL (≈ 1.7 µM); with Candida parapsilosis, 0.25 µg/mL (≈ 0.426 µM); against Candida tropicalis, 1 µg/mL (≈ 1.7 µM); in the assay on Cryptococcus neoformans it was 0.25 µg/mL (≈ 0.426 µM); against Trichophyton rubrum, 1 µg/mL (≈ 1.7 µM); in assay [1], 4 µg/mL (≈ 6.82 µM). The MIC80 against Nannizzia gypsea was found to be 1 µg/mL (≈ 1.7 µM); in the assay with Aspergillus fumigatus, 4 µg/mL (≈ 6.82 µM).

As for `O=C(/C=C/c1ccccc1Cl)Nc1ccc(N2CCN(CC(O)(Cn3cncn3)c3ccc(F)cc3F)CC2)c(C(F)(F)F)c1` (stereo not drawn), the MIC80 with Candida albicans turned out to be 0.0625 µg/mL (≈ 0.0966 µM); against Cryptococcus neoformans, 0.25 µg/mL (≈ 0.386 µM); in the assay with Aspergillus fumigatus, 4 µg/mL (≈ 6.18 µM).

By MIC80 is commonly meant an inhibitory concentration at the 80% level, which refers to growth in some studies and to a panel of isolates in others. Higher therefore signals lower susceptibility.
